Source: ChEMBL document CHEMBL1138521, “Discovery of 4-(5-(4-chlorophenyl)-2-methyl-3-propionyl-1H-pyrrol-1-yl)benzenesulfonamide (A-867744) as a novel positive allosteric modulator of the alpha7 nicotinic acetylcholine receptor” (J Med Chem, 2009)
The source made the active and inactive calls. The rule behind the calls is not given here.

Legend:
[1] = Metabolic stability in rat liver microsomes assessed as compound remaining after 30 mins; type: ADME, Microsome; settings: read-out: Stability
Procedure, shortened: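 Microsomes prewarmed 10 min at 37 °C; reaction started with compound (1 µM final) and NADPH (1 mM final) at 0.5 mg/mL protein, in triplicate. Sampled at 0, 10, 20 and 30 min; stopped with acetonitrile/methanol containing warfarin internal standard; centrifuged supernatant analysed by HPLC-MS.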

[2] = molecular target: T1, Neuronal acetylcholine receptor subunit alpha-7 (Homo sapiens, UniProt P36544); assay: Allosteric modulator activity at alpha7 nAChR in human IMR32 cells assessed as stimulation of agonist-induced intracellular calcium level by FLIPR assay relative to 1-(5-chloro-2,4-dimethoxyphenyl)-3-(5-methylisoxazol-3-yl)urea; type: functional, cell-based; settings: IMR-32
T1 sequence (P36544 whole entry): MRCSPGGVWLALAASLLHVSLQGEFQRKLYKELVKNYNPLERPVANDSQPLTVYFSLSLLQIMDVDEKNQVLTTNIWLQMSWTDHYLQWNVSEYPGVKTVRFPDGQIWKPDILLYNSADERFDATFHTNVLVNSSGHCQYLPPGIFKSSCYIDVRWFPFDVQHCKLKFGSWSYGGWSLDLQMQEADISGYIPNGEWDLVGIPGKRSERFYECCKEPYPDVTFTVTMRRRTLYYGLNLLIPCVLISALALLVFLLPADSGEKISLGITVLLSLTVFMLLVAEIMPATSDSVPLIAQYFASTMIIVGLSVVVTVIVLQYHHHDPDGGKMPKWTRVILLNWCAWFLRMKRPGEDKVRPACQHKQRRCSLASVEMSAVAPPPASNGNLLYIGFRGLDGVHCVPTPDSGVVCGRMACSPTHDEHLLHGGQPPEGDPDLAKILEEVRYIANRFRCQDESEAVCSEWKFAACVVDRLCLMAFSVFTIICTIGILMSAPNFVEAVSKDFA
Procedure, shortened: (§1)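 IMR-32 human neuroblastoma cells (endogenous α7) on poly-D-lysine plates, loaded with calcium-4 no-wash dye in NMDG buffer (10 mM HEPES pH 7.4, 10 mM CaCl2) 1 h at 25 °C. Peak fluorescence over baseline, normalized to maximum; EC50 from 2–5 experiments in duplicate.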

[3] = molecular target: T1, Neuronal acetylcholine receptor subunit alpha-7; assay: Allosteric modulator activity at alpha7 nAChR in human IMR32 cells assessed as stimulation of agonist-induced intracellular calcium level by FLIPR assay; type: functional, cell-based, IMR-32; procedure, shortened: as §1
[4] = Half life in rat at 2 umol/kg, iv; type: ADME, organism-based; settings: in vivo
Oocyte [5] = assay: Modulator activity at alpha7 nAChR in Xenopus laevis oocytes cells assessed as enhancement of acetylcholine-evoked electric currents at -60 mV by two-electrode voltage clamp technique; type: cell-based
Procedure, shortened: (§2)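 Xenopus oocytes, collagenase-defolliculated, injected with ~20–25 ng α7 nAChR cRNA, kept at 18 °C and used 2–7 days later. Two-electrode voltage clamp at −60 mV, room temperature, in Ba2+-OR2 with 0.5 µM atropine. Modulator applied ≥60 s before 1 s application of 100 µM ACh. Apparent peak current expressed as percent of 100 µM ACh response; sigmoidal variable-slope fit.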

[6] = Cmax in rat at 2 umol/kg, po; type: ADME, organism-based; design: dose 2 umol/kg, route oral; settings: in vivo
[7] = Oral bioavailability in monkey at 1 umol/kg; type: ADME, organism-based, Macaca mulatta; settings: rhesus monkey, in vivo
Rattus norvegicus [8] = assay: Plasma concentration Sprague-Dawley rat at 3 mg/kg; type: ADME, organism-based; design: dose 3 mg/kg; settings: in vivo
Procedure, shortened: (§3)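 Anesthetized rat cardiovascular assay at 3, 10 and 30 mg/kg, with plasma concentrations measured alongside mean arterial pressure, heart rate, contractility and peripheral vascular resistance.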

[9] = Volume of distribution at steady state in rat at 2 umol/kg, iv; type: ADME, organism-based; settings: in vivo, read-out: Vdss
[10] = Plasma clearance in monkey at 0.5 umol/kg, iv; type: ADME, organism-based, Macaca mulatta; settings: rhesus monkey
Brain [11] = assay: Drug level in brain of DBA/2 mouse model of sensory gating deficits at 10 umol/kg, ip; type: functional, tissue-based
Procedure, shortened: (§4)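 DBA/2 mice dosed ip at 0.1, 1.0 or 10.0 µmol/kg in vehicle of 5% DMSO and 5% Solutol in PBS; brain concentration reported in ng/g.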

Brain [12] = assay: Drug level in brain of DBA/2 mouse model of sensory gating deficits at 0.1 umol/kg, ip; type: functional, tissue-based; procedure, shortened: as §4
[13] = molecular target: Neuronal acetylcholine receptor; alpha3/beta4 (Homo sapiens) (UniProt P30926+P32297); assay: Activity at human recombinant alpha3beta4 nAChR expressed in HEK293 cells assessed as potentiation of nicotine-evoked calcium transients up to 30 uM; type: cell-based
Mus musculus = assay: Improvement in gating deficits in DBA/2 mouse model of sensory gating deficits assessed as reduction in ratio of response to test stimulus relative to preceding response to conditioning stimulus at 0.1 to 10 umol/kg, ip by paired auditory stimulus paradigm assay; type: functional, organism-based
Procedure, shortened: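 DBA/2 mice (16–20 g) implanted with hippocampal CA3 EEG electrodes under ketamine/xylazine/acepromazine, ≥4 days recovery. Dosed ip in 5% DMSO/5% Solutol in PBS immediately before recording; 120 paired 5 ms white-noise bursts 0.5 s apart over 30 min. N40 amplitude T:C ratio. Within-subjects random-order crossover with vehicle, ≥72 h apart; mean ± SEM, one-way ANOVA with Newman-Keuls test.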

Oocyte [14] = assay: Modulator activity at alpha7 nAChR in Xenopus laevis oocytes cells assessed as decay of acetylcholine-evoked electric current response at -60 mV by two-electrode voltage clamp technique; type: cell-based; procedure, shortened: as §2
[15] = Cmax in dog at 1 umol/kg, po; type: ADME, organism-based, Canis lupus familiaris; design: dose 1 umol/kg, route oral; settings: in vivo
[16] = Plasma clearance in dog at 0.5 umol/kg, iv; type: ADME, organism-based, Canis lupus familiaris
[17] = Volume of distribution at steady state in monkey at 0.5 umol/kg, iv; type: ADME, organism-based, Macaca mulatta; settings: rhesus monkey, in vivo, read-out: Vdss
[18] = molecular target: Neuronal acetylcholine receptor; alpha4/beta2 (Homo sapiens) (UniProt P17787+P43681); assay: Activity at human recombinant alpha4beta2 nAChR expressed in HEK293 cells assessed as potentiation of nicotine-evoked calcium transients up to 30 uM; type: cell-based
Brain [19] = assay: Drug level in brain of DBA/2 mouse model of sensory gating deficits at 1 umol/kg, ip; type: functional, tissue-based; procedure, shortened: as §4
Rattus norvegicus [20] = assay: Plasma concentration Sprague-Dawley rat at 10 mg/kg; type: ADME, organism-based; design: dose 10 mg/kg; settings: in vivo; procedure, shortened: as §3
Rattus norvegicus [21] = assay: Plasma concentration Sprague-Dawley rat at 30 mg/kg; type: ADME, organism-based; design: dose 30 mg/kg; settings: in vivo; procedure, shortened: as §3
Oocyte [22] = assay: Modulator activity at alpha7 nAChR in Xenopus laevis oocytes cells assessed as activation of electric currents at 0.1 nM to 10 uM at -60 mV by two-electrode voltage clamp technique; type: cell-based; procedure, shortened: as §2
[23] = Half life in dog at 0.5 umol/kg, iv; type: ADME, organism-based, Canis lupus familiaris; settings: in vivo
[24] = Volume of distribution at steady state in dog at 0.5 umol/kg, iv; type: ADME, organism-based, Canis lupus familiaris; settings: in vivo, read-out: Vdss
[25] = Cmax in monkey at 1 umol/kg, po; type: ADME, organism-based, Macaca mulatta; design: dose 1 umol/kg, route oral; settings: rhesus monkey, in vivo
[26] = molecular target: Neuronal acetylcholine receptor subunit alpha-7 (Rattus norvegicus) (UniProt Q05941); assay: Modulator activity at alpha7 nAChR in rat neonatal cortical neurons assessed as enhancement of (R)-4-chloro-N-(quinuclidin-8-yl)benzamide-induced calcium flux response at 5 uM by FLIPR assay
Sequence of Neuronal acetylcholine receptor subunit alpha-7 (Rattus norvegicus) (Q05941 whole entry): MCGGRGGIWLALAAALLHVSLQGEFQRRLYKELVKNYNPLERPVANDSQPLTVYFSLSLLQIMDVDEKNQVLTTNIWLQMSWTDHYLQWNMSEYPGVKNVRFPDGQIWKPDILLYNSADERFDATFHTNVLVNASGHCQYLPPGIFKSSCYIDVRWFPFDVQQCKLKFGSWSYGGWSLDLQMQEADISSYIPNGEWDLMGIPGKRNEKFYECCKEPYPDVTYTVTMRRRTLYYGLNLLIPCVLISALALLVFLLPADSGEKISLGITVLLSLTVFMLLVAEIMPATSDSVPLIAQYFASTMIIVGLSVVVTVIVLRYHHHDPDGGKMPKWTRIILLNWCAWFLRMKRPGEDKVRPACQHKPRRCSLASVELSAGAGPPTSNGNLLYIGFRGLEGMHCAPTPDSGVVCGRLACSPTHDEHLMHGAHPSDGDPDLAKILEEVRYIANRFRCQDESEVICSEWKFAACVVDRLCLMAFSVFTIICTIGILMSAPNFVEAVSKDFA
Procedure, shortened: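 Primary neonatal rat cortical neurons cultured on poly-D-lysine plates (10000 cells/well), assayed 3 days after plating. Calcium-3 dye in HBSS with 20 mM HEPES. After 10 s baseline, modulator added for 3–5 min, then agonist. Peak fluorescence increase over baseline in RFU, normalized to maximal value.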

[27] = Plasma clearance in rat at 2 umol/kg, iv; type: ADME, organism-based
[28] = Oral bioavailability in dog at 1 umol/kg; type: ADME, organism-based, Canis lupus familiaris; settings: in vivo
[29] = Oral bioavailability in rat at 2 umol/kg; type: ADME, organism-based; settings: in vivo
[30] = Half life in monkey at 0.5 umol/kg, iv; type: ADME, organism-based, Macaca mulatta; settings: rhesus monkey, in vivo

Cc1cc(C(=O)c2cc(-c3ccc(Cl)cc3)n(-c3ccc(S(N)(=O)=O)cc3)c2C)ccc1Cl
remaining at 0.5 h [1]: 38% | Efficacy [2]: 9% | EC50 [3]: 4.88 µM

Cc1c(C(=O)c2ccc(Cl)cc2)cc(-c2ccc(Cl)cc2)n1-c1ccc(S(N)(=O)=O)cc1
Efficacy [2]: 5% | EC50 [3]: > 30 µM

Cc1c(C(=O)CC(C)C)cc(-c2ccc(Cl)cc2)n1-c1ccc(S(N)(=O)=O)cc1
remaining at 0.5 h [1]: 44% | Efficacy [2]: 74% | EC50 [3]: 3.9 µM

CCN(C)C(=O)c1cc(-c2ccc(Cl)cc2)n(-c2ccc(S(N)(=O)=O)cc2)c1C
Efficacy [2]: 3% | EC50 [3]: > 30 µM

CCOC(=O)c1cc(-c2ccc(Cl)cc2)n(-c2ccc(S(N)(=O)=O)cc2)c1C
remaining at 0.5 h [1]: 3%

Cc1c(C(=O)N(C)C(C)C)cc(-c2ccc(Cl)cc2)n1-c1ccc(S(N)(=O)=O)cc1
Efficacy [2]: 8% | EC50 [3]: > 30 µM

COc1ccc(F)cc1C(=O)c1cc(-c2ccc(Cl)cc2)n(-c2ccc(S(N)(=O)=O)cc2)c1C
remaining at 0.5 h [1]: 45% | Efficacy [2]: 26% | EC50 [3]: 10.5 µM

Cc1c(C(=O)N2CCCCC2)cc(-c2ccc(Cl)cc2)n1-c1ccc(S(N)(=O)=O)cc1
Efficacy [2]: 11% | EC50 [3]: > 30 µM

CCC(=O)c1cc(-c2ccc(Cl)cc2)n(-c2ccc(S(N)(=O)=O)cc2)c1C
half-life [4]: 1.7 h | Activity (Oocyte [5]): Dose-dependent effect | Cmax [6]: 41 ng/mL | bioavailability [7]: 68% | Cp (Rattus norvegicus [8]): 1000 ng/mL | Vd [9]: 4.6 L/kg | clearance [10]: 41.7 mL/min/kg | Drug uptake (Brain [11]): 140 ng/g | Drug uptake (Brain [12]): 2 ng/g | Activity [13]: inactive | remaining at 0.5 h [1]: 96% | Activity (Mus musculus): Active | Activity (Oocyte [14]): Active | Cmax [15]: 87 ng/mL | clearance [16]: 18.3 mL/min/kg | Vd [17]: 2.8 L/kg | Activity [18]: inactive | Drug uptake (Brain [19]): 15 ng/g | Cp (Rattus norvegicus [20]): 5000 ng/mL | Cp (Rattus norvegicus [21]): 12400 ng/mL | Activity (Oocyte [22]): inactive | half-life [23]: 1.3 h | Vd [24]: 1.7 L/kg | Cmax [25]: 17 ng/mL | Activity [26]: Active | clearance [27]: 35 mL/min/kg | bioavailability [28]: 55% | bioavailability [29]: 83% | half-life [30]: 1 h

Cc1c(C(=O)N2CCOCC2)cc(-c2ccc(Cl)cc2)n1-c1ccc(S(N)(=O)=O)cc1
Efficacy [2]: 5% | EC50 [3]: > 30 µM

Cc1ccc(C(=O)c2cc(-c3ccc(Cl)cc3)n(-c3ccc(S(N)(=O)=O)cc3)c2C)cc1
Efficacy [2]: 7% | EC50 [3]: > 30 µM

Cc1c(C(=O)O)cc(-c2ccc(Cl)cc2)n1-c1ccc(S(N)(=O)=O)cc1
Efficacy [2]: 8% | EC50 [3]: > 30 µM

Cc1c(C(=O)C2CC2)cc(-c2ccc(Cl)cc2)n1-c1ccc(S(N)(=O)=O)cc1
remaining at 0.5 h [1]: 92% | Efficacy [2]: 25% | EC50 [3]: 4.9 µM

CCCN(CCO)C(=O)c1cc(-c2ccc(Cl)cc2)n(-c2ccc(S(N)(=O)=O)cc2)c1C
remaining at 0.5 h [1]: 58% | Efficacy [2]: 11% | EC50 [3]: 3.6 µM

Cc1c(C(=O)N2CCCC2)cc(-c2ccc(Cl)cc2)n1-c1ccc(S(N)(=O)=O)cc1
remaining at 0.5 h [1]: 31% | Efficacy [2]: 57% | EC50 [3]: 9.4 µM

CCOC(=O)c1cc(-c2ccc(Br)cc2)n(-c2ccc(S(N)(=O)=O)cc2)c1C
remaining at 0.5 h [1]: 2% | Efficacy [2]: 20% | EC50 [3]: 2.6 µM

CC(=O)c1cc(-c2ccc(Cl)cc2)n(-c2ccc(S(N)(=O)=O)cc2)c1C
remaining at 0.5 h [1]: 64%

Cc1c(C(=O)N(C)C)cc(-c2ccc(Cl)cc2)n1-c1ccc(S(N)(=O)=O)cc1
Efficacy [2]: 4% | EC50 [3]: > 30 µM
